According to ChEMBL document CHEMBL1132616, “6-Substituted benzopyrans as potassium channel activators: synthesis, vasodilator properties, and multivariate analysis” (1999):

Assays:
Rattus norvegicus [1] = organism: Rattus norvegicus; assay: Relaxant potency in rat aorta.; format: functional
Method in brief: (§1)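 Aortic rings (5 mm wide) were denuded of endothelium, confirmed by the absence of a dilator response to 1 mmol/L acetylcholine. Tracheal strips were cut through the ring opposite the muscle layer. Tissues were mounted in 7-mL baths for isometric force recording. Once contraction was stable, cumulative concentration–effect curves were run. Compounds came from 10^-2 M DMSO stocks diluted in water, with final bath DMSO at most 2%.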

Rattus norvegicus [2] = organism: Rattus norvegicus; assay: Relaxant potency in rat trachea.; format: functional; method in brief: as §1

| SMILES | Log 1/C (Rattus norvegicus [1]) | Log 1/C (Rattus norvegicus [2]) |
| --- | --- | --- |
| CC1(C)C=C(n2ccccc2=O)c2cc(OC(=O)Nc3ccc(C(F)(F)F)cc3)ccc2O1 | 5.1 | 4.54 |
| CC1(C)C=C(n2ccccc2=O)c2cc(OCC(=O)c3ccc(F)cc3)ccc2O1 | 4.63 | 4.77 |
| CC1(C)C=C(n2ccccc2=O)c2cc(Br)ccc2O1 | 7.84 | 7.53 |
| CCC(=O)c1ccc2c(c1)C(n1ccccc1=O)=CC(C)(C)O2 | 6.63 | 5.85 |
| CC1(C)C=C(n2ccccc2=O)c2cc(C=C(C#N)C#N)ccc2O1 | 6.95 | 6.3 |
| CC1(C)C=C(n2ccccc2=O)c2cc(C(F)(F)F)ccc2O1 | 7.61 | 7.37 |
| CC1(C)C=C(n2ccccc2=O)c2cc(C(=O)c3c(F)cccc3F)ccc2O1 | 6.97 | 5.99 |
| CC1(C)C=C(n2ccccc2=O)c2cc(OC(=O)Nc3ccc(F)cc3)ccc2O1 | 5.3 | 4.37 |
| CC1(C)C=C(n2ccccc2=O)c2cc(-c3ccncc3)ccc2O1 | 6.68 | 6.32 |
| CC1(C)C=C(n2ccccc2=O)c2cc(C(=O)c3ccco3)ccc2O1 | 6.49 | 5.92 |
| CC1(C)C=C(n2ccccc2=O)c2ccccc2O1 | 5.43 | 5.05 |
| COc1ccc2c(c1)C(n1ccccc1=O)=CC(C)(C)O2 | 6.55 | 5.99 |
| CC1(C)C=C(n2ccccc2=O)c2cc(C(=O)c3ccccc3)ccc2O1 | 6.61 | 6.21 |
| CC1(C)C=C(n2ccccc2=O)c2cc(C(=O)c3ccc([N+](=O)[O-])cc3)ccc2O1 | 6.2 | 6.09 |
| CC1(C)C=C(n2ccccc2=O)c2cc(OC(=O)Nc3ccccc3)ccc2O1 | 5.3 | 4.89 |
| CC1(C)C=C(n2ccccc2=O)c2cc(C=O)ccc2O1 | 6.91 | 6.14 |
| CC1(C)C=C(n2ccccc2=O)c2cc(C(=N)S)ccc2O1 | 6.21 | 5.96 |

| SMILES | Log 1/C (Rattus norvegicus [1]) | Log 1/C (Rattus norvegicus [2]) |
| --- | --- | --- |
| CC1(C)C=C(n2ccccc2=O)c2cc(C(=O)c3ccc(O)cc3)ccc2O1 | 6.65 | 5.87 |
| CC1(C)C=C(n2ccccc2=O)c2cc(C#N)ccc2O1 [BIMAKALIM] | 7.67 | 7.1 |
| CC1(C)C=C(n2ccccc2=O)c2cc(C(=O)c3ccccc3C(F)(F)F)ccc2O1 | 6.76 | 5.78 |
| COc1ccc(C(=O)c2ccc3c(c2)C(n2ccccc2=O)=CC(C)(C)O3)cc1 | 6.15 | 5.72 |
| CC1(C)C=C(n2ccccc2=O)c2cc(C(=O)c3ccccc3[N+](=O)[O-])ccc2O1 | 6.17 | 5.64 |
| Cc1ccccc1C(=O)c1ccc2c(c1)C(n1ccccc1=O)=CC(C)(C)O2 | 6.83 | 6.25 |
| CC1(C)C=C(n2ccccc2=O)c2cc(OC(=O)Nc3ccccc3C(F)(F)F)ccc2O1 | 5.58 | 5.19 |
| CC1(C)C=C(n2ccccc2=O)c2cc(C(=O)c3cccs3)ccc2O1 | 6.4 | 5.84 |
| CC1(C)C=C(n2ccccc2=O)c2cc(C(=O)c3ccccc3F)ccc2O1 | 7.08 | 6.34 |
| CC1(C)C=C(n2ccccc2=O)c2cc(OCC(=O)c3ccccc3)ccc2O1 | 5.05 | 4.69 |
| CC(=O)Oc1ccc2c(c1)C(n1ccccc1=O)=CC(C)(C)O2 | 5.6 | 4.97 |
| Cc1ccc(C)n1-c1ccc2c(c1)C(n1ccccc1=O)=CC(C)(C)O2 | 7.27 | 6.78 |
| CC(=O)c1ccc2c(c1)C(n1ccccc1=O)=CC(C)(C)O2 | 7.37 | 6.65 |
| CC1(C)C=C(n2ccccc2=O)c2cc(OC(=O)Nc3ccccc3F)ccc2O1 | 5.38 | 4.22 |
| CC1(C)C=C(n2ccccc2=O)c2cc(O)ccc2O1 | 5.44 | 5.31 |
| CC1(C)C=C(n2ccccc2=O)c2cc(OS(=O)(=O)F)ccc2O1 | 7.95 | 7.22 |
| CC1(C)C=C(n2ccccc2=O)c2cc(C(=N)NO)ccc2O1 | 5.99 | 5.51 |
